Experiments:
wild-type menin = wild-type menin (Homo sapiens, UniProt O00255); assay: Thermal shift assay, wild-type menin; type: binding
M278K menin mutant = M278K menin mutant (Homo sapiens, UniProt O00255, M278K); assay: Thermal shift assay, M278K menin mutant; type: binding
Y323K menin mutant = Y323K menin mutant (Homo sapiens, UniProt O00255, Y323K); assay: Thermal shift assay, Y323K menin mutant; type: binding
menin-MLL-AF9 complex = menin-MLL-AF9 complex (Homo sapiens, UniProt O00255); assay: Co-immunoprecipitation in HEK293 cells transfected with Flag-MLL-AF9; type: cell-based
Chain of menin-MLL-AF9 complex (O00255 whole entry, one chain of several): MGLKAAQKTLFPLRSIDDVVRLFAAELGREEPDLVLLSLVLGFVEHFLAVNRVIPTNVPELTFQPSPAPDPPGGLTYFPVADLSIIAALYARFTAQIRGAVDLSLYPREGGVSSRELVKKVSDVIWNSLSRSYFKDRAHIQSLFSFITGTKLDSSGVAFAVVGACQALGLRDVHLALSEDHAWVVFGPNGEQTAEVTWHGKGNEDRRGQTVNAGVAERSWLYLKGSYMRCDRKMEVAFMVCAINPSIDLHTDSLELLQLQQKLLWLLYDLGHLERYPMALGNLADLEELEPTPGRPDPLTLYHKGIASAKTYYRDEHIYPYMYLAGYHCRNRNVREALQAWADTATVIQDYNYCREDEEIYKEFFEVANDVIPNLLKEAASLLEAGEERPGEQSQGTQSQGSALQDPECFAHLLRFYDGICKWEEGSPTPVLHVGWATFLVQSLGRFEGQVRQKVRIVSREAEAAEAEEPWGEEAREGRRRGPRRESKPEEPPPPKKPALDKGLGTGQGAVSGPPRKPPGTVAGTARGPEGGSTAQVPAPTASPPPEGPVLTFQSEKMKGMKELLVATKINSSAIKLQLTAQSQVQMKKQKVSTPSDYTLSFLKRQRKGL
How it was run: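 Menin co-precipitating with Flag-MLL-AF9 was detected by Western blot. Untransfected cells controlled for endogenous menin and for absence of MLL-AF9. Menin and MLL-AF9 expression levels were also checked by Western blot.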

MLL-AF9 transduced BMC = assay: MTT cell viability assay, MLL-AF9 transduced BMC; type: cell-based, mouse
How it was run: (§1)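 Retrovirally transduced mouse bone marrow cells were grown in IMDM with 15% FBS, 1% penicillin/streptomycin and IL-3. Growth inhibition by the test compound was measured by MTT viability assay. Quadruplicates, mean ± s.d.; three experiments.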

MLL-ENL transduced BMC = assay: MTT cell viability assay, MLL-ENL transduced BMC; type: cell-based, mouse
How it was run: as §1

E2A-HLF transduced BMC = assay: MTT cell viability assay, E2A-HLF transduced BMC; type: cell-based, mouse
How it was run: as §1

MLL-AF9 transformed BMC [1] = assay: Methylcellulose colony formation assay, MLL-AF9 transformed BMC; type: cell-based, mouse; conditions: 7 days
How it was run: (§2)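 Transduced BMC were plated at 5×10³ cells/ml in methylcellulose medium containing 20% IMDM, 1% penicillin/streptomycin, IL-3 and either the test compound or 0.25% DMSO. Colonies were stained with iodonitrotetrazolium chloride (1 mg/ml final, 37 °C, 30 min) and counted. For a second round, unstained colonies were counted, washed out in PBS, and 5×10³ cells were replated in the same medium with compound, then stained and counted.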

E2A-HLF transformed BMC [2] = assay: Methylcellulose colony formation assay, E2A-HLF transformed BMC; type: cell-based, mouse
How it was run: as §2

MLL-AF9 transformed BMC [3] = assay: Differentiation by morphology; type: cell-based, mouse; conditions: 7 to 10 days, 25 μM
MLL-ENL transformed BMC = assay: Differentiation by morphology, MLL-ENL transformed BMC; type: cell-based, mouse
E2A-HLF transformed BMC [4] = assay: Differentiation by morphology, E2A-HLF transformed BMC; type: cell-based, mouse
[5] = system: CD11b expression in MLL-AF9 transformed BMC; assay: CD11b expression by flow cytometry, MLL-AF9 transformed BMC; type: cell-based, mouse; conditions: 7 days of treatment
How it was run: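 BMC were cultured in IMDM with 15% FBS, penicillin/streptomycin and IL-3, and plated at 5×10⁵ cells/ml with the test compound or 0.25% DMSO. Every 48h the medium was changed, viable density restored and compound resupplied. 1.5×10⁵ cells were washed in PBS/1% FBS/0.1% NaN₃, stained with Pacific Blue anti-mouse CD11b (4 °C, 30 min), then Annexin V-FITC/PI, and run on flow cytometry. Triplicates, mean ± s.d.; one-way ANOVA against DMSO; three experiments.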

Hoxa9 [6] = assay: Quantitative RT-PCR of Hoxa9 in MLL-AF9 transduced BMC; type: cell-based, mouse; conditions: 6 days
Meis1 [7] = assay: Quantitative RT-PCR of Meis1 in MLL-AF9 transduced BMC; type: cell-based, mouse; conditions: 6 days
[8] = system: menin and MLL-AF9 at the Hoxa9 locus; assay: ChIP at the Hoxa9 locus in MLL-AF9 transduced BMC; type: cell-based, mouse; conditions: 12.5 μM
How it was run: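 ChIP used BMC exposed to the test compound at 12.5 μM or to DMSO. Antibodies were against menin and AF9, with IgG as control. Enrichment was read at two sites in the Hoxa9 promoter region. Duplicate samples, mean ± s.d.; two experiments.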

[9] = system: MV4;11 (harboring MLL-AF4); assay: MTT cell viability assay, MV4; type: cell-based, human; conditions: MV4;11, MTT, 72h
How it was run: (§3)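 Growth inhibition was read by MTT viability assay, with 72h treatment stated for KOPN-8 and MV4;11. Media: KOPN-8 and ML-2, RPMI-1640 with 10% FBS. MV4;11, RPMI-1640 with 10% FBS, 1% penicillin/streptomycin and NEAA. MonoMac-6, RPMI-1640 with 15% FBS, human insulin, penicillin/streptomycin and NEAA. For KOPN-8 and MV4;11: four samples, mean ± s.d., three experiments.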

KOPN-8 (MLL-ENL) = assay: MTT cell viability assay, KOPN-8; type: cell-based, human; conditions: KOPN-8, MTT, 72h
How it was run: as §3

ML-2 (MLL-AF6) = assay: MTT cell viability assay, ML-2; type: cell-based, human; conditions: ML-2, MTT
How it was run: as §3

MonoMac6 (MLL-AF9) = assay: MTT cell viability assay, MonoMac6; type: cell-based, human
How it was run: as §3

[10] = system: Kasumi-1, ME-1, HAL-01 and REH; assay: Growth of human acute leukemia cell lines lacking MLL fusions; type: cell-based; conditions: low HOXA9: Kasumi-1, ME-1, HAL-01, REH
MV4;11 = assay: Annexin V/PI apoptosis assay, MV4; type: cell-based, human; conditions: MV4;11, 48h
How it was run: (§4)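 Cells were seeded at 5×10⁵ cells/ml and exposed to the test compound or vehicle (0.25% DMSO final) for 48h at 37 °C in 5% CO₂. 1.5×10⁵ cells were then stained with Annexin V-FITC and propidium iodide in Annexin V binding buffer for 10 min at room temperature in the dark, and analysed by flow cytometry. Three experiments in triplicate; mean and SD.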

MonoMac6 = assay: Annexin V/PI apoptosis assay, MonoMac6; type: cell-based, human; conditions: MonoMac6, 48h
How it was run: as §4

MV4;11 leukemia cells = assay: Cell cycle analysis by FACS after PI staining, MV4; type: cell-based, human; conditions: MV4;11, PI staining
[11] = system: CD11b expression in THP-1 cells; assay: CD11b expression by flow cytometry, THP-1; type: cell-based, human; conditions: THP-1, 6 days of treatment
HOXA9 [12] = assay: qRT-PCR of HOXA9 in THP-1 cells; type: cell-based, human; conditions: THP-1, 6 days
How it was run: (§5)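 THP-1 cells in RPMI-1640 with 10% FBS, 1% penicillin/streptomycin and NEAA were treated with the test compound for 6 days. Total RNA (100–1000 ng) was reverse transcribed, and TaqMan qPCR measured human HOXA9 or MEIS1, normalised to 18S rRNA by the comparative Ct method. Duplicates, mean ± s.d.; three experiments.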

MEIS1 [13] = assay: qRT-PCR of MEIS1 in THP-1 cells; type: cell-based, human; conditions: THP-1, 6 days
How it was run: as §5

Chain of wild-type menin (O00255 whole entry): as the sequence (O00255 whole entry, one chain of several) above
Chain of M278K menin mutant (O00255 whole entry M278K): as the sequence (O00255 whole entry, one chain of several) above, with M278K counted along it
Chain of Y323K menin mutant (O00255 whole entry Y323K): as the sequence (O00255 whole entry, one chain of several) above, with Y323K counted along it

binding to wild-type menin (wild-type menin): clearly observed binding | binding to M278K menin mutant (M278K menin mutant): no binding | binding to Y323K menin mutant (Y323K menin mutant): no binding | disruption of the menin-MLL-AF9 complex (co-IP) (menin-MLL-AF9 complex): very efficiently disrupted | binding of menin and MLL-AF9 to the Hoxa9 locus (ChIP) [8]: decreased binding of menin and MLL-AF9 | GI50 [9]: 9.5 µM
Compound: CCCc1cc2c(N3CCN(C4=NCC(C)(C)S4)CC3)ncnc2s1 [MI-2]
GI50 (MLL-AF9 transduced BMC): ~5 µM | GI50 (MLL-ENL transduced BMC): ~5 µM | GI50 (E2A-HLF transduced BMC): > 50 µM | effect on colony formation (MLL-AF9 transformed BMC [1]): substantially reduced colony formation | effect on the number, size and morphology of colonies (E2A-HLF transformed BMC [2]): only a limited effect | differentiation (cell morphology) (MLL-AF9 transformed BMC [3]): substantial changes in morphology, indicative of monocytic differentiation | differentiation (cell morphology) (MLL-ENL transformed BMC): observed differentiation | differentiation (cell morphology) (E2A-HLF transformed BMC [4]): did not differentiate | expression of CD11b [5]: substantially increased | decrease of Hoxa9 expression level (Hoxa9 [6]; 12.5 μM): > 80% | decrease of Hoxa9 expression level (Hoxa9 [6]; 25 μM): > 80% | decrease of Meis1 expression level (Meis1 [7]; 12.5 μM): > 80% | decrease of Meis1 expression level (Meis1 [7]; 25 μM): > 80% | GI50 (KOPN-8 (MLL-ENL)): 7.2 µM | GI50 (ML-2 (MLL-AF6)): 8.7 µM | GI50 (MonoMac6 (MLL-AF9)): 18 µM | effect on proliferation [10]: very limited effect | Annexin V (+) and Annexin V/PI (+)/(+) cells (apoptosis) (MV4;11): substantial, and dose-dependent increase | Annexin V (+) and Annexin V/PI (+)/(+) cells (apoptosis) (MonoMac6): substantial, and dose-dependent increase | effect on cell cycle progression (MV4;11 leukemia cells): consistent increase in the number of cells in G0/G1 phase | CD11b positive cells [11]: substantial increase in CD11b positive cells | expression of HOXA9 (HOXA9 [12]): substantially reduced expression | expression of MEIS1 (MEIS1 [13]): substantially reduced expression

Reference: publication PMC3401603 (Nature Chemical Biology, 2012)
